28 compounds from ChEMBL document CHEMBL1687912, “Sugar-based enantiomeric and conformationally constrained pyrrolo[2,1-c][1,4]-benzodiazepines as potential GABAA ligands” (J Med Chem, 2011) can be followed below.

For this assay, the species on record is Rattus norvegicus. Description: Displacement of [3H]flunitrazepam from GABAA receptor in rat cortical membrane assessed as [3H]flunitrazepam binding at 100 uM after 90 mins by scintillation counting. In kind it is cell membranes. Put shortly: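 Rat frontal cortex membranes (sucrose homogenate, ultracentrifuged pellets in 50 mM Tris-HCl pH 7.4), 0.3 mg protein per tube, incubated 90 min at 4 °C with 1 nM [3H]flunitrazepam ± 100 μM test compound (final; benzyl-sugar analogues from ethanol stock). Nonspecific binding with 100 μM flumazenil. Rapid GF/B filtration, ice-cold buffer washes, scintillation counting; expressed as % specific binding; three independent experiments in triplicate.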
Turning to `CN1C(=O)[C@@H]2C[C@]3(CN2C(=O)c2cc(Br)ccc21)O[C@@H](COCc1ccccc1)[C@H](OCc1ccccc1)[C@H]3OCc1ccccc1`, the Activity was 93.2%.
As for `CN1C(=O)[C@@H]2CCCN2C(=O)c2cc([N+](=O)[O-])ccc21`, the Activity turned out to be 63.4%.
`CN1C(=O)[C@H]2C[C@@]3(CN2C(=O)c2cc(Cl)ccc21)O[C@H](CO)[C@@H](O)[C@@H]3O`: the Activity was 73.7%.
To `CN1C(=O)[C@@H]2C[C@]3(CN2C(=O)c2cc(Cl)ccc21)O[C@@H](CO)[C@H](O)[C@H]3O` belongs 77%.
Consider `O=C1Nc2ccccc2C(=O)N2CCC[C@@H]12`, for which the Activity was found to be 95.5%.
With `CN1C(=O)[C@H]2C[C@@]3(CN2C(=O)c2cc(N)ccc21)O[C@H](CO)[C@@H](O)[C@@H]3O` the figure was 70.6%; with `CN1C(=O)[C@@H]2C[C@]3(CN2C(=O)c2ccccc21)O[C@@H](CO)[C@H](O)[C@H]3O`, 112%; with `CN1C(=O)[C@H]2CCCN2C(=O)c2cc([N+](=O)[O-])ccc21`, 80.2%.
Turning to `Nc1ccc2c(c1)C(=O)N1C[C@]3(C[C@@H]1C(=O)N2)O[C@H](CO)[C@@H](O)[C@@H]3O`, the Activity worked out at 80.2%.
As to `CN1C(=O)[C@H]2C[C@@]3(CN2C(=O)c2cc(Br)ccc21)O[C@H](COCc1ccccc1)[C@@H](OCc1ccccc1)[C@@H]3OCc1ccccc1`, the Activity was found to be 111%.
For the compound `O=C1Nc2ccccc2C(=O)N2C[C@]3(C[C@H]12)O[C@H](COCc1ccccc1)[C@@H](OCc1ccccc1)[C@@H]3OCc1ccccc1`, the Activity is 112%.
With `CN1C(=O)[C@@H]2C[C@]3(CN2C(=O)c2cc(Cl)ccc21)O[C@@H](COCc1ccccc1)[C@H](OCc1ccccc1)[C@H]3OCc1ccccc1` the figure was 82.3%.
Regarding `CN1C(=O)[C@H]2C[C@@]3(CN2C(=O)c2cc([N+](=O)[O-])ccc21)O[C@H](COCc1ccccc1)[C@@H](OCc1ccccc1)[C@@H]3OCc1ccccc1`, the Activity is 74.9%.
In the case of `CN1C(=O)[C@H]2C[C@@]3(CN2C(=O)c2ccccc21)O[C@H](CO)[C@@H](O)[C@@H]3O`, the Activity is 93%.
To `O=C1Nc2ccccc2C(=O)N2C[C@@]3(C[C@@H]12)O[C@@H](COCc1ccccc1)[C@H](OCc1ccccc1)[C@H]3OCc1ccccc1` belongs 96.3%; to `CN1C(=O)[C@@H]2C[C@]3(CN2C(=O)c2ccccc21)O[C@@H](COCc1ccccc1)[C@H](OCc1ccccc1)[C@H]3OCc1ccccc1`, 106%; to `O=C1Nc2ccccc2C(=O)N2C[C@]3(C[C@H]12)O[C@H](CO)[C@@H](O)[C@@H]3O`, 78.2%.
With `O=C1Nc2ccc([N+](=O)[O-])cc2C(=O)N2C[C@]3(C[C@H]12)O[C@H](COCc1ccccc1)[C@@H](OCc1ccccc1)[C@@H]3OCc1ccccc1` the figure was 101%.
With `CN1C(=O)[C@H]2C[C@@]3(CN2C(=O)c2ccccc21)O[C@H](COCc1ccccc1)[C@@H](OCc1ccccc1)[C@@H]3OCc1ccccc1` the figure was 96.4%; with `O=C1Nc2ccccc2C(=O)N2CCC[C@H]12`, 97%.
For `CN1C(=O)[C@H]2C[C@@]3(CN2C(=O)c2cc(Br)ccc21)O[C@H](CO)[C@@H](O)[C@@H]3O`, the Activity is 84.2%.
With `CN1C(=O)[C@@H]2C[C@]3(CN2C(=O)c2cc([N+](=O)[O-])ccc21)O[C@@H](COCc1ccccc1)[C@H](OCc1ccccc1)[C@H]3OCc1ccccc1` the figure was 82.8%; with `Nc1ccc2c(c1)C(=O)N1C[C@@]3(C[C@H]1C(=O)N2)O[C@@H](CO)[C@H](O)[C@H]3O`, 73.9%.
As to `CN1C(=O)[C@@H]2C[C@]3(CN2C(=O)c2cc(N)ccc21)O[C@@H](CO)[C@H](O)[C@H]3O`, the Activity came to 83.5%.
For the compound `CN1C(=O)[C@@H]2C[C@]3(CN2C(=O)c2cc(Br)ccc21)O[C@@H](CO)[C@H](O)[C@H]3O`, the Activity worked out at 82.2%.
Turning to `CN1C(=O)[C@H]2C[C@@]3(CN2C(=O)c2cc(Cl)ccc21)O[C@H](COCc1ccccc1)[C@@H](OCc1ccccc1)[C@@H]3OCc1ccccc1`, the Activity is 92.9%.
For `O=C1Nc2ccc([N+](=O)[O-])cc2C(=O)N2C[C@@]3(C[C@@H]12)O[C@@H](COCc1ccccc1)[C@H](OCc1ccccc1)[C@H]3OCc1ccccc1`, the Activity turned out to be 69.6%.
Take `O=C1Nc2ccccc2C(=O)N2C[C@@]3(C[C@@H]12)O[C@@H](CO)[C@H](O)[C@H]3O`: the Activity was determined as 110%.
